These results are taken from ChEMBL document CHEMBL1221202, “Small-molecule pheromones that control dauer development in Caenorhabditis elegans” (Nat Chem Biol, 2007).

Active and inactive are the calls of the source. The calls are words filed in the database; no cut-off is given here.

In test [1] the test system is Caenorhabditis elegans. Kind of test: Induction of dauer formation in wild type Caenorhabditis elegans Bristol […] at 20 degC. In kind it is functional, organism-based. The procedure, abridged: (§1)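 Wild-type N2 eggs were laid on plates containing a range of ascaroside concentrations plus a little food, then held at 20 °C or 25 °C, and percent dauer formation was scored. Each value is the mean of three experiments. EC50 was taken as half-maximal activity from a sigmoidal fit with the lower limit fixed at 0 and the upper limit left free.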

In test [2] the test system is Caenorhabditis elegans. Kind of test: Induction of dauer formation in Caenorhabditis elegans Bristol ocr-2(ak47) mutant at 20 degC. In kind it is functional, organism-based. The essentials: (§2)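 Dauer formation assay: eggs were laid on agar plates containing a range of ascaroside concentrations plus a small amount of food, and percent dauer formation was scored. Stock worms were maintained at 20–23 °C on NG plates made with Noble agar and seeded with E. coli OP50.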

Test [3] deals with Caenorhabditis elegans. Kind of test: Induction of dauer formation in Caenorhabditis elegans Bristol tax-2(p691) mutant at 20 degC. In kind it is functional, organism-based. The essentials: as §2
Test [4] relates to Caenorhabditis elegans. Kind of test: Induction of dauer formation in wild type Caenorhabditis elegans Bristol […] at 25 degC. In kind it is functional, organism-based. The essentials:
as §1

Test [5] deals with Caenorhabditis elegans. Kind of test: Induction of dauer formation in Caenorhabditis elegans Bristol osm-9(ky10) mutant at 20 degC. Type of test: functional, organism-based. The procedure, abridged:
as §2

Test [6] relates to Caenorhabditis elegans. Kind of test: Induction of dauer formation in Caenorhabditis elegans Bristol tax-4(p678) mutant at 20 degC. In kind it is functional, organism-based. The essentials: as §2
For test [7], the system named is Caenorhabditis elegans. Kind of test: Induction of dauer formation in Caenorhabditis elegans Bristol egl-4(ks61) mutant at 20 degC. Type of test: functional, organism-based. The essentials: as §2
For test [8], the system named is Caenorhabditis elegans. Kind of test: Induction of dauer formation in Caenorhabditis elegans Bristol daf-7(1372) mutant at 20 degC. In kind it is functional, organism-based. The essentials: as §2
The test system of test [9] is Caenorhabditis elegans. Kind of test: Induction of dauer formation in wild type Caenorhabditis elegans Bristol N2 at 73 uM.

For `C[C@H](CCCCC(=O)O)O[C@@H]1O[C@@H](C)[C@H](O)C[C@H]1O` [DAUMONE], the EC50 was 88000 nM in [1] and 18000 nM in [4]. In addition, the outcome in test [2], in [3], in test [5], in test [6], in test [7] and in test [8] was inactive.
Take `CC(=O)CC[C@@H](C)O[C@@H]1O[C@@H](C)[C@H](O)C[C@H]1O`: the EC50 was 460 nM in test [1] and 120 nM in [4]. Besides, the outcome in test [2], in [3], in test [5], in test [6], in test [7] and in test [8] was inactive. For the same compound, the outcome in test [9] was Active.
Regarding `C[C@H](CCCC/C=C/C(=O)O)O[C@@H]1O[C@@H](C)[C@H](O)C[C@H]1O`, the values for the EC50 in test [1] and in test [4] were 1100 nM and 370 nM, respectively. Further, the result in test [2], in test [3], in test [5], in [6], in test [7] and in test [8] was inactive. Besides, in test [9], the result was Active.

One may read the EC50 as the concentration that produces a half-maximal response. Low values mean an effect from little substance, high ones a need for much substance.
